Kir21 inh = inhibitors of mouse Kir2.1 inward-rectifier potassium channel | hit rate 0.85% among 310,000 | P35561 | B-score at 10 µM | HEK293-Kir2.1, FluxOR thallium flux fluorescence; stronger effect = lower value;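 active = fluorescence ratio B-score at or below minus 3 SD of library scores, with starting-brightness B-score within 2 SD, cut at about -4.2 in these data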;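 also: channel flux triggered by added potassium and thallium sulfate stimulus; B-score of peak minus minimum fluorescence over baseline after thallium stimulus; more negative B-score means stronger Kir2.1 block with less thallium influx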
hERG protect = hERG (human) protection from proarrhythmic block. hit rate 0.51% among 310,000. Q12809. activation (rescue from dofetilide block), less the hit threshold, % at 10 µM. AID 1511. CHO-hERG, FluxOR thallium flux, dofetilide IC70 present;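 active = activation above the mean of controls blocked by dofetilide plus 5 SD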;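 also: thallium influx through hERG after potassium depolarization seen as dye fluorescence rise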
KCNQ1 inh = inhibitors of human KCNQ1 potassium channel; P51787; CHO-K1 KCNQ1, FluxOR thallium flux fluorescence; stronger effect = higher value; B-score at 10 µM; hit rate 1.3% among 310,000; AID 2642;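 active = compounds whose thallium flux B-score, printed positive for inhibition, exceeds three library SD while starting fluorescence stays within three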;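 also: channel opened by potassium depolarization with thallium stimulus after 20 min compound exposure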
KCNK3 inh = human KCNK3 channel inhibition, primary screen | CHO-KCNK3 thallium flux, FluxOR fluorescence; stronger effect = lower value | B-score at 10 µM | hit rate 0.84% among 340,000 | AID 602410;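 active = B-score under library mean minus 4 SD, starting fluorescence ratio at most library mean plus 5 SD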;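 also: more negative B-score means stronger inhibition of thallium flux through KCNK3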
KCNQ1 pot = potentiates or activates the human KCNQ1 potassium channel; CHO-K1 KCNQ1, thallium flux FluxOR fluorescence; stronger effect = higher value; B-score at 10 µM; hit rate 0.35% among 310,000; AID 2648;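 active = fluorescence ratio B-score, a plate-corrected score, at least three library SD, with initial intensity B-score within 5 SD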
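assay system = KCNQ1-transfected CHO-K1 cells | medium = assay buffer with matched DMSO | probe or stimulus = depolarizing K+/Tl+ stimulus, K2SO4 and Tl2SO4 each 12.5 mM in 5x stock | dosing = single dose | incubation = dye 90 min, compound 20 min, room temperature | detection = kinetic FluxOR fluorescence, 10 s baseline plus 110 s post-stimulus | evaluation = ratio B score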
KCNK9 block = human KCNK9 channel inhibition. Q9NPC2. HEK293 KCNK9, FluxOR thallium flux fluorescence; stronger effect = lower value. B-score at 10 µM. hit rate 1.2% among 310,000. AID 488922;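 active = ratio B-score over 3 SD below the library mean, with starting fluorescence within 5 SD of its mean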;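 also: negative B-score means less thallium flux so channel inhibition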
Target sequence (Q9NPC2 whole entry, looked up): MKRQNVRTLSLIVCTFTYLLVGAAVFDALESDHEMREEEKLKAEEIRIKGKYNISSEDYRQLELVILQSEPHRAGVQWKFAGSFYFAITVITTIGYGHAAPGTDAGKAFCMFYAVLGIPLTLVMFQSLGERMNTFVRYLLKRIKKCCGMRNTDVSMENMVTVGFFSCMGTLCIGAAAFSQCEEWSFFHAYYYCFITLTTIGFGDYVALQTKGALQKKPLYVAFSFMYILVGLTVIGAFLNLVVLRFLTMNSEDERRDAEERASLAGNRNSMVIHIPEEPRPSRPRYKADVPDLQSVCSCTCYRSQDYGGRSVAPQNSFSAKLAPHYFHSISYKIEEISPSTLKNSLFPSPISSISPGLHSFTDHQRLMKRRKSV
KCNK9 block conf = confirmation of human KCNK9 potassium channel inhibitors. inhibition, % at 10 µM. AID 492992. shares compounds with KCNK9 block. hit rate 43% among 4,900. HEK293 KCNK9 cells, FluxOR thallium flux fluorescence;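 active = thallium signal inhibited by more than 5 SD of the compound-free buffer control wells, on both duplicate plates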;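 also: 0% = assay buffer control wells without compound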
Kir21 sel = mouse Kir2.1 off-target activity of KCNK9 modulators | shares compounds with KCNK9 block | Kir2.1 cells, FluxOR thallium flux fluorescence | inhibition, % at 10 µM | hit rate 4% among 4,900;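 active = thallium signal drop more than 5 SD beyond the mean of the no-compound control wells, seen in both duplicate plates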;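 also: signal is fluorescence rise after thallium addition divided by baseline fluorescence; plate controls were assay buffer only for no effect and full block by chlorpromazine control for full effect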
HEK293 Tl ctr = second check of KCNK9 modulator effects in non-induced HEK293 cells. shares compounds with KCNK9 block. FluxOR thallium flux. inhibition, % at 10 µM. hit rate 40% among 4,900;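 active = thallium signal drop beyond 5 SD of the untreated control mean, on both duplicate plates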;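 also: plate controls were buffer only IC0 wells for no effect and SID17386958 at its maximal inhibitory level for full effect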
KCNK3 confirm = human KCNK3 channel inhibition, confirmation assay | shares compounds with KCNK3 inh | CHO-KCNK3 thallium flux, FluxOR fluorescence; 0% buffer, 100% carvedilol maximal block | ratio percent of control, % at 10 µM | hit rate 99% among 2,400 | AID 651638;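 active = ratio percent of control, averaged over triplicates, above buffer control mean plus 5 SD, cut at about 64% in these data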;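 also: ratio is the fluorescence rise from min to max over baseline after thallium stimulus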
KCNK3 noninduced = KCNK3 inhibitor counter-screen hit in non-induced cells. shares compounds with KCNK3 inh. non-induced KCNK3 parental cells, FluxOR thallium flux; stronger effect = lower value. thallium flux ratio (lower = more inhibition) at 10 µM. hit rate 40% among 2,400. AID 651747;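 active = thallium flux ratio, averaged over three wells, more than 5 SD below the buffer control mean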;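 also: host cells are CHO cells without KCNK3 induction; ratio is peak minus trough fluorescence over baseline then normalized to buffer controls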
Active calls of the source: *. A selection: hits, their analogues and other compounds. The true share with any hit is near 3.7%.

CN(C)S(=O)(=O)c1cccc(NC(=S)NC23CC4CC(CC(C4)C2)C3)c1 was read as Kir21 inh -0.17, hERG protect -1.2, KCNQ1 inh inactive, KCNK3 inh inactive, KCNQ1 pot inactive and KCNK9 block inactive.
`COc1ccc(NC(=O)c2ccc(-n3c(C)ccc3C)cc2)c(OC)c1` gave Kir21 inh -0.61, hERG protect -8.1, KCNQ1 inh inactive, KCNK3 inh -8.77*, KCNQ1 pot inactive, KCNK9 block inactive, KCNK3 confirm 124.0* and KCNK3 noninduced inactive.
For Cc1ccc(C)c(N2CCN(C3CCCC(C)C3)CC2)c1 (stereo not drawn) the results were Kir21 inh -0.44, hERG protect -13.0, KCNQ1 inh inactive, KCNK3 inh inactive, KCNQ1 pot inactive, KCNK9 block inactive, KCNK9 block conf inactive, Kir21 sel inactive and HEK293 Tl ctr inactive.
Cc1ccc(S(=O)(=O)N(C)C)cc1NC(=O)CSc1nnnn1-c1ccc(O)cc1 was read as Kir21 inh -0.2, hERG protect -14.6, KCNQ1 inh inactive, KCNK3 inh -9.8*, KCNQ1 pot inactive, KCNK9 block -14*, KCNK9 block conf 41.5%*, Kir21 sel inactive, HEK293 Tl ctr 25.5%*, KCNK3 confirm 106.3* and KCNK3 noninduced inactive.
For Cc1ccc(CSCCNC(=O)CN(c2cc(C)ccc2C)S(C)(=O)=O)cc1 the results were Kir21 inh -0.83, hERG protect -15.1, KCNQ1 inh inactive, KCNK3 inh inactive, KCNQ1 pot inactive, KCNK9 block inactive, KCNK9 block conf inactive, Kir21 sel inactive and HEK293 Tl ctr inactive.
Screening Cc1nn(Cc2ccccc2Cl)c(C)c1NC(=O)NC12CC3CC(CC(C3)C1)C2 returned Kir21 inh 0.68, hERG protect -9.0, KCNQ1 inh inactive, KCNK3 inh -8.87*, KCNQ1 pot inactive, KCNK9 block inactive, KCNK3 confirm 119.0* and KCNK3 noninduced 0.144*.
CCN(C(=O)c1ccco1)c1nc(CC(=O)Nc2ccc(Cl)cc2)cs1 was read as Kir21 inh 2.14, hERG protect -0.1, KCNQ1 inh inactive, KCNK3 inh inactive, KCNQ1 pot inactive and KCNK9 block inactive.
CC(C)c1ccccc1NC(=O)c1cccc(NC(=O)c2ccccc2)c1 was read as Kir21 inh -2.13, hERG protect -5.5, KCNQ1 inh inactive, KCNK3 inh -10.5*, KCNQ1 pot inactive, KCNK9 block -10.1*, KCNK9 block conf 40.5%*, Kir21 sel inactive, HEK293 Tl ctr inactive, KCNK3 confirm 105.7* and KCNK3 noninduced inactive.
Screening Cc1cccc(C)c1OCC(=O)Nc1oc(-c2ccccc2)c(-c2ccccc2)c1C#N returned Kir21 inh 0.62, hERG protect -4.0, KCNQ1 inh inactive, KCNK3 inh inactive, KCNQ1 pot inactive, KCNK9 block -17.1*, KCNK9 block conf 31.5%*, Kir21 sel inactive, HEK293 Tl ctr 23.5%*, KCNK3 confirm 119.3* and KCNK3 noninduced 0.15*.
Cc1nc(C)c(-c2ccc(SCc3ccc(Cl)cc3)nn2)s1 was read as Kir21 inh 0.02, hERG protect -8.9, KCNQ1 inh inactive, KCNK3 inh inactive, KCNQ1 pot inactive, KCNK9 block inactive, KCNK9 block conf inactive, Kir21 sel inactive and HEK293 Tl ctr inactive.
For CCN1CC2=C(OC(N)=C(C#N)C2c2ccccc2)/C(=C\c2ccccc2)C1 (stereo not drawn) the results were Kir21 inh 0.01, hERG protect -21.3, KCNQ1 inh inactive, KCNK3 inh -8.92*, KCNQ1 pot inactive, KCNK9 block -8.79*, KCNK9 block conf 29.0%*, Kir21 sel inactive, HEK293 Tl ctr 26.0%*, KCNK3 confirm 105.3* and KCNK3 noninduced inactive.

Bioassay records: PubChem, Johns Hopkins Ion Channel Center
